Data set [1] can be described thus: Bmax value was measured on A-beta-40 fibrils at high salt. An outline of the steps:
(§1)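 Synthetic Aβ40 fibrils (50 µM total Aβ40 stock, 20 µL added to 180 µL probe solution) were incubated with probe at 2–18 µM final in pH 7.4 10 mM phosphate, with 100 or 0 mM NaCl. Stocks for the Re complexes were in methanol, ≤3 vol % final. The mixture was held 1 h at 25 °C, then fibrils were pelleted by centrifugation.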

A short description of data set [2]: max value was measured on A-beta-40 fibrils at low salt. The gist of the method: as §1
A short description of data set [3]: Apparent dissociation constant was measured at 10 mM salt. The gist of the method:
as §1

Data set [4] in a line: Apparent dissociation constant was measured at 110 mM salt. The gist of the method:
as §1

The nature of data set [5]: Partition coefficient (P). The conditions noted are these: octanol/water.

pKd: −log10 of the molar value.

As usually defined, the pKd is the Kd on a negative log10 scale, so that one unit is a factor of ten.

On to `Nc1c(/N=N/c2ccc(-c3ccc(/N=N/c4cc(S(=O)(=O)O)c5ccccc5c4N)cc3)cc2)cc(S(=O)(=O)O)c2ccccc12` [CONGO RED], for which the Bmax in data set [1] was 2.6; in data set [2], 0.6. Also, the pKd was 5.96 in data set [3] and 5.82 in data set [4]. For the same compound, the P in data set [5] is 0.16.

(Values after ChEMBL document CHEMBL1132314, “Synthesis and amyloid binding properties of rhenium complexes: preliminary progress toward a reagent for SPECT imaging of Alzheimer's disease brain” (J Med Chem, 1999).)
